This is a sample that favours compounds with a hit; in the whole collection about 2.7% have one here.
SDO1 yeast rescue – restores growth of sdo1-depleted yeast. S. cerevisiae sdo1-depleted JHY4D growth rescue, OD600 30 h; hits give high values; pdr5 snq2 efflux-pump mutant strain. AID 817. z-score at 10 µM. 140,000 tested, 0.21% active;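 active means z-score above 3 at both the 24 hr and the 30 hr optical density reads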;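 further: z-score against mean and SD of all compound wells on the same plate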
Yeast life ext – extends the lifespan of yeast; S. cerevisiae growth with nicotinamide, OD615; deaD strain in restrictive glucose medium; inhibition of the nicotinamide effect, % at 10 µM; 130,000 tested, 0.68% active; AID 775;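 active means inhibition above a set limit, placed 3 SD over the median of all compounds, cut at about 26% in these data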;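 further: 0% = nicotinamide-treated wells and 100% = cells grown without nicotinamide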
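System: DeaD-strain S. cerevisiae / Buffer or medium: CSMM-D, restrictive glucose (dextrose) synthetic minimal medium / Probe or stimulus: nicotinamide, 1.5 mM, co-present with compound / Compound: one concentration, 10 µM, DMSO 0.25% / Incubation: 48 h compound exposure at 30 °C, humidified / Technique: optical density (absorbance) at 615 nm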
Yeast growth inh – reduces growth of yeast BB579 in restrictive medium. S. cerevisiae BB579 growth, OD615, 48 h. inhibition, % at 10 µM. 140,000 tested, 0.51% active;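 active means inhibition above a set limit, 3 SD over the mean compound inhibition, cut at about 44% in these data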
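Test system: DeaD yeast strain BB579 / Buffer or medium: restrictive glucose-based CSMM-D medium / Doses: single 10 µM dose / Schedule: 4 h cell preincubation, 48 h compound exposure, 30 °C humidified / Technique: culture absorbance at 615 nm / Controls: amphotericin B positive control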
RAM inhibit – blocks the yeast RAM network; inhibition, % at 50 µM; 190,000 tested, 1.8% active; S. cerevisiae dse1pr::URA3 reporter, 5-FOA growth OD615, 2 d; analog-sensitive cbk1-as2 kinase mutant strain;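 active means inhibition above a set limit, 3 SD over mean compound inhibition, cut at about 8.4% in these data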;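 further: 0% = DMSO-only wells with no growth and 100% = 10 µM 1-NA-PP1 full growth; inhibition rescues growth on 5-FOA so higher OD means more RAM inhibition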
Active calls of the source: *; x = no result given.

SMILES	SDO1 yeast rescue	Yeast life ext	Yeast growth inh	RAM inhibit
COc1ccc(C(=O)NNC(=S)NC(=O)c2ccco2)cc1	-0.16	33*	-17	2
O=C(Nc1cnn(Cc2ccc(F)cc2)c1)c1cc2nc(-c3ccco3)cc(C(F)(F)F)n2n1	0.4	-3	-36	9.5*
O=C(/C=N\O)NCCCNCc1ccccc1	1.2	50*	-38	2
O=[N+]([O-])c1cc(C(F)(F)F)cc([N+](=O)[O-])c1NCCCNc1ccc([N+](=O)[O-])c2cccnc12	0.95	10	-34	9.0*
CC(/C=C/c1ccco1)=N\NC(=O)COc1ccc(C)c(C)c1	x	x	x	2
CCOc1ccc(C(=O)NC(C)(C)CC)cc1	x	x	x	1
C[C@@H](C(=O)Nc1ccc2ccccc2c1)[C@H]1C[C@]1(C)[C@H](NC(=O)c1cccnc1)c1ccccc1	7.2*	9	-53	3
O=C(OCc1ccccc1)/C(=C/c1ccc(Cl)cc1)NC(=O)c1ccccc1Cl	-1.5	-1	-56	9.2*
CCCC(=O)Nc1ccc(C(=O)NNC(=S)NC(=O)c2cccs2)cc1	-0.03	62	-33	5
O=C(NCCc1ccccn1)C(F)(F)C(F)(F)C(F)(F)C(F)(F)C(F)(F)C(F)(F)C(F)(F)C(F)F	0.71	33*	-26	-1
CCOC(=O)N1C(=O)C2(CCCCC2)N(c2ccccc2Cl)C1=S	-0.29	37*	0	5
CCCCOc1ccc(C(=O)OCC(=O)Nc2cc(C)c(C)cc2[N+](=O)[O-])cc1	0.12	6	-40	11*
CCOC(=O)Cc1csc(NC(=S)NC(=O)c2ccc(C)cc2)n1	-0.84	-1	-9	9.7*
CC1(CCc2ccccc2)NC(=S)N(c2ccc(Cl)cc2)N1 (stereo not drawn)	-2	-9	97*	0
O=C1NC(c2ccccc2)C(C(=O)c2cccs2)C(O)(C(F)(F)F)N1 (stereo not drawn)	0.29	-7	-31	-1
Cc1ccc(-c2noc(CN(C(=O)CCCCCN3C(=O)c4ccccc4C3=O)C(C)C)n2)cc1	-1.4	8	-2	9.8*
COc1cccc(OCC(=O)N(Cc2nc(-c3ccc(Cl)cc3)no2)C(C)C)c1	-1.9	-5	-18	10*
CCOc1cc(-c2nc(-c3ccc(OC)cc3)no2)cc(OCC)c1OCC	-1	5	-63	9.6*
COC(=O)/C(=N/Nc1ccccc1C)Sc1nnc(C(O)c2ccccc2)n1-c1ccccc1 (stereo not drawn)	-0.27	5	-32	8.8*
CC(OC(=O)C1=COCCO1)C(=O)Nc1ccc(Oc2ccccc2)cc1 (stereo not drawn)	-0.02	-14	-34	10*
CC(C)(C)OC(=O)[C@H]1[C@H](c2ccc([N+](=O)[O-])cc2)C2(C(=O)c3ccccc3C2=O)C2c3ccccc3C=NN21 (stereo partly drawn)	0.4	43*	-15	6
Cc1cc(Br)ccc1OCC(=O)N(Cc1nc(-c2ccccc2)no1)C(C)C	-1.1	-12	-33	11*
CCCSc1nc2c3c(sc2c(=O)[nH]1)CC(C)(CC)OC3 (stereo not drawn)	x	x	x	8.8*
O=C(CCc1nnc(CCCc2ccccc2)o1)NC(C1CC1)C1CC1	x	x	x	1
O=C(COC(=O)c1cc(Br)ccc1O)Nc1cc(S(=O)(=O)N2CCCC2)ccc1Cl	x	x	x	3
SMILES	SDO1 yeast rescue	Yeast life ext	Yeast growth inh	RAM inhibit
N/C(=N\N=C\c1ccc2c(c1)OCO2)SC1CC(=O)N(c2ccc(C(=O)O)cc2)C1=O (stereo not drawn)	x	x	x	8.6*
COC(=O)CCN1CCN(S(=O)(=O)c2ccccc2Br)CC1	x	x	x	0
COc1ccc(N/N=C(\C#N)C(N)=O)cc1	-1.6	7	58*	2
Cc1cc([N+](=O)[O-])ccc1-c1ccc(C2Nc3ccccc3C(=O)N2O)o1 (stereo not drawn)	0.14	-14	50*	1
Cc1cc(C(F)(F)F)c(C#N)c(Sc2ccccc2)n1	0.62	-18	-10	10.0*
CCOC(=O)C1(CC2CCCCO2)CCN(C(=O)Nc2ccccc2CC)CC1 (stereo not drawn)	x	x	x	0
Cc1cc(NC(c2ccc(Cl)cc2)c2ccc3cccnc3c2O)no1 (stereo not drawn)	-1.2	-33	95*	-1
CC1CCN(c2nc3ccc(C(=O)O)cc3s2)CC1	-0.37	-8	-5	2
Cc1ccc(-c2cc(C(=O)N3CCN(c4ncccn4)CC3)c3cc(Br)ccc3n2)o1	x	x	x	2
CC(C)CN1C(=O)/C(=C(/C#N)C(=O)NC2CCCCC2)c2ccccc21	x	x	x	6
CC(C)/C=N/Nc1nc(-c2ccc(Br)cc2)cs1	-2.1	-3	-21	-1
COC(=O)c1ccc(N2CCCCC2)c(NS(=O)(=O)c2ccc(C)cc2)c1	-1.5	7	-70	11*
CCOC(=O)C1(Cc2cccc(OC)c2)CCN(Cc2cccn2-c2ccccn2)CC1	x	x	x	0
N#C/C(=C\c1cccs1)Sc1nc2ccccc2s1	-1.6	-7	-53	9.1*
O=C(c1ccc(Cl)c(Cl)c1)N1CCC(=O)N(C(COCc2cccc(Cl)c2)Cc2ccccc2)CC1 (stereo not drawn)	-1.1	11	-37	10*
COc1ccccc1OCCCn1c(C)c(C#N)c2ccccc21	-1.8	-14	-31	11*
CC1(CCc2ccccc2)NC(=S)N(c2ccccc2)N1 (stereo not drawn)	-1.9	-8	96*	0
Cc1cccc(C(=O)N2CCC(=O)N(C(COCc3cccc(Cl)c3)Cc3ccccc3)CC2)c1 (stereo not drawn)	-0.65	8	-21	5
C=CCSC1=N/C(=C\c2cccnc2)C(=O)N1c1ccc(OC)cc1	-0.96	0	-8	4
COc1ccc(NC(=O)CC(NCCc2ccccc2)C(=O)O)c(OC)c1 (stereo not drawn)	0.17	-7	-14	1
CCc1ccc(/C=C2/C(=O)N(c3ccccc3)C(=S)N2CC(=O)OC)s1	-0.41	0	-15	5
CCN(CC)S(=O)(=O)c1cccc(C(=O)NC(C)C(c2cccs2)N2CCCC2)c1 (stereo not drawn)	x	x	x	1
CCCCN(C(C)=O)c1c(N)n(CCC)c(=O)n(CC(=O)Nc2cc(Cl)cc(Cl)c2)c1=O	x	x	x	0
CN(C)S(=O)(=O)c1ccc(C(=O)OCC(=O)Nc2ccccc2OC(F)F)cc1	-0.37	-7	-14	2
CCOC(=O)Cc1nnc(NC(=O)C(CC)Sc2nnc3c4ccccc4n(C)c3n2)s1 (stereo not drawn)	0.2	-8	-10	4
SMILES	SDO1 yeast rescue	Yeast life ext	Yeast growth inh	RAM inhibit
CCc1nnc(NC(=O)CSc2nnc(COc3ccc(C)cc3)n2-c2ccccc2)s1	-0.62	-6	-42	8.7*
COc1ccc(CCNC(=O)CCSc2nc(-c3ccco3)cc(C(F)(F)F)n2)cc1OC	-1.3	-22	6	0
CCc1c(C)c(C#N)c2nc3ccccc3n2c1NCCN(C)C	-2.1	-14	-122	1
O=C(O)c1ccc2nc(-c3ccccc3)sc2c1	-0.12	-8	47*	0
CCN(c1cccc(C)c1)S(=O)(=O)c1ccc2c3c(cccc13)C(=O)N2	-1.8	x	-15	8.5*
C=CCn1c(SCc2csc(C)n2)nc2sc3c(c2c1=O)CCCC3	-1.4	-12	-67	9.3*
C=CCN1C(=O)C(Cc2ccc(SC(F)F)cc2)SC1=Nc1ccc(C(=O)O)cc1 (stereo not drawn)	x	x	x	8.7*
